Experimental findings from ChEMBL document CHEMBL4049460, “Trisubstituted Imidazoles with a Rigidized Hinge Binding Motif Act As Single Digit nM Inhibitors of Clinically Relevant EGFR L858R/T790M and L858R/T790M/C797S Mutants: An Example of Target Hopping” (J Med Chem, 2017) are described below.

Assay [1] relates to Epidermal growth factor receptor (Homo sapiens), P00533 [L858R,T790M]. Nature of the assay: Ratio of Kd for human EGFR L858R/T790M double mutant (669 to 1011 residues) after 1 hr to Kd for EGFR L858R/T790M double mutant (669 to 1011 residues) after 6 hrs. An outline of the steps: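 Kd from competition with an immobilized active-site-directed ligand […]. Ratio compares 1 h compound–kinase equilibration against an arm with 6 h overall equilibration.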

The target of assay [2] is Tyrosine-protein kinase Tec (Homo sapiens) (UniProt P42680). Nature of the assay: Inhibition of TEC (unknown origin) assessed as residual activity at 1 uM in presence of [33-gamma]-ATP after 60 mins by scintillation counting method relative to control.
Sequence of Tyrosine-protein kinase Tec (Homo sapiens) (P42680 whole entry, the tested form may be a part): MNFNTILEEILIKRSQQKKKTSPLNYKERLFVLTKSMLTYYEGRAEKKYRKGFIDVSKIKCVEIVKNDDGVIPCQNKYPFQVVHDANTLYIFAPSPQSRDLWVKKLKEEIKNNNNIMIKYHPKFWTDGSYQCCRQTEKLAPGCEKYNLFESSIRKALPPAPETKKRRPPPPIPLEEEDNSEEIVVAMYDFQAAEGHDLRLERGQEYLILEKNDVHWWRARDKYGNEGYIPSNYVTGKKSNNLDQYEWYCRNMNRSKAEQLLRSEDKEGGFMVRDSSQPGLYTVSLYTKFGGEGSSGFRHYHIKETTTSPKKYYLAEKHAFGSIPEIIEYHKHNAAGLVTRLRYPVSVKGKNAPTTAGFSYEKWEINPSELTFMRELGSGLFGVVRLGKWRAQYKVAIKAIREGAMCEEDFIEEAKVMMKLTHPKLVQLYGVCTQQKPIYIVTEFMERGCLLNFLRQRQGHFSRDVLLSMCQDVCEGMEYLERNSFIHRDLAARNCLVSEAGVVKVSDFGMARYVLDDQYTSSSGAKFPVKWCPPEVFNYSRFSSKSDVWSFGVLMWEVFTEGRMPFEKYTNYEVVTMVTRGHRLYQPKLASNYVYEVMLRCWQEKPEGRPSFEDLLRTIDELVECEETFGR
The subject of assay [3] is Epidermal growth factor receptor (Homo sapiens), P00533 [L858R,T790M]. Nature of the assay: Inhibition of recombinant human N-terminally GST-His6 tagged EGFR T790M/L858R double mutant (H672 to A1210 residues) C-terminal fragment harboring 3C cleavage site expressed in Baculovirus infected Sf9 cells assessed as residual activity at 1 uM in presence of [33-gamma]-ATP after 60 mins by scintillation counting method relative to control.

In assay [4] the target is Epidermal growth factor receptor (Homo sapiens, UniProt P00533, T790M/C797S/L858R). Nature of the assay: Inhibition of recombinant human N-terminally GST-tagged EGFR L858R/T790M/C797S triple mutant expressed in baculovirus in Sf9 insect cells preincubated for 20 mins followed by addition of [33P]-ATP measured after 2 hrs by filter-binding method.

As for `C=CC(=O)Nc1cccc(-c2c[nH]c3nccc(-c4[nH]c(CCCO)nc4-c4ccc(F)cc4)c23)c1`, in assay [1], the Ratio is 3 to 5. The Activity turned out to be 33% in assay [2] and 21% in assay [3]. In assay [4], the IC50 entry is “Not Active”.
